DENV2 CPE – protects cells from dengue virus 2 cytopathic effect; hit rate 1.7% among 350,000; AID 651640; DENV2-infected cells, cytopathic effect rescue, plate reader; CPE inhibition, % at 9.99 µM; in the data active = CPE inhibition above about 20%, passing the limit was not always enough; inconclusive = no clear call, values can overlap the other calls; tested in BHK-21 cells
FN deposition inh – fibronectin deposition inhibition | AH1F fibroblasts, Alexa488-fibronectin deposition fluorescence, overnight | inhibition, % at 12.6 µM | hit rate 0.086% among 350,000;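 active = mean inhibition across replicates of 30% or more, regardless of how many single replicates reach that level; inconclusive = mean under 30% yet at least half of replicates reach 30%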
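Material – AH1F fibroblast monolayer, labelled fibronectin deposition · Reagent – labelled fibronectin 24 nM · Timing – 1 h adhesion, overnight exposure · Measured by – fluorescence at 485 nm excitation, 525 nm emission · Read-out – inhibition of fibronectin deposition signal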
Casp6 inh – inhibitors of human caspase-6. P55212. purified caspase-6, Z-VEID-R110 cleavage fluorescence. inhibition, % at 12.5 µM. hit rate 0.53% among 350,000. AID 686996;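 active = mean inhibition across replicates at least about 35%, with every replicate also reaching that limit, limit read from the data; inconclusive = only one of the two criteria met; inactive = neither criterion met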
Target sequence (P55212 24-179 limits assumed): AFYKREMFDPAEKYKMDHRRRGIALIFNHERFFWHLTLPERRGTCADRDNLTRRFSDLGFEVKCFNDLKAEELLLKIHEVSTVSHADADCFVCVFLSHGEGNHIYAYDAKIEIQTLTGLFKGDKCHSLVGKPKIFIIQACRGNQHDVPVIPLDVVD
Target sequence (P55212 194-293 limits assumed): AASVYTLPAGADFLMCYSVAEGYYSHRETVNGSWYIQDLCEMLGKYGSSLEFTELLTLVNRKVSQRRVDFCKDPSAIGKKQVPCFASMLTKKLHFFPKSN
CaV13 FRET inh – Disruptors of the CACNA1D IQ motif to Ca2+-dependent inactivation inhibitor domain association, primary screening, Förster resonance energy transfer in intact living …; HEK cells, CFP/YFP FRET ICDI-IQ, plate reader, 10 min; percent FRET-ratio fall versus neutral wells; inhibition, % at 12.3 µM; hit rate 0.098% among 340,000; AID 743397;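 active = mean replicate inhibition of at least 30% and at least 1% of replicates passing that level; inconclusive = only one of the two criteria is met; inactive = neither criterion is met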
XiGFP reactiv – reactivates the inactive X chromosome in mouse fibroblasts; XiGFP mouse fibroblasts, % GFP-positive cells imaging, 3 d; cells co-treated with 5-aza-dC sensitizer; scaled so ellipticine positive control = 100%; activation, % at 7.58 µM; hit rate 0.055% among 360,000;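 active = mean normalized replicate activation at least 10% and every replicate at or above 10%; inconclusive = only one of the two criteria met; inactive = mean below 10% and not all replicates reach 10%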
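Material: XiGFP fibroblasts, SV40-immortalized. Buffer or medium: DMEM plus 5-aza-dC sensitizer. Compound: single concentration per compound, delivered by pin transfer. Times: 3 days compound exposure. Controls: ellipticine 6 µM.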
Numbers stand for hits; - = inactive; ? = inconclusive; . = no result given; + = active, no number. Compounds with a hit are over-represented: about 2% of the library has one in this group of screens.

SMILES	DENV2 CPE	FN deposition inh	Casp6 inh	CaV13 FRET inh	XiGFP reactiv
O=C(c1cccc(F)c1)N1C[C@@H]2[C@H](c3ccccc31)[C@@H](CO)N2C(=O)C1CC1	55	-	-	.	-
C[C@@H]1CN([C@@H](C)CO)C(=O)Cc2cc(NS(=O)(=O)c3ccccc3)ccc2O[C@H]1CN(C)C(=O)Nc1ccc(F)cc1	36	-	-	.	-
Cc1ccc2oc(C(=O)N(Cc3ccc(N(C)C)cc3)C3CCS(=O)(=O)C3)c(C)c2c1 (stereo not drawn)	-	-	59	-	-
COc1ccc(NS(=O)(=O)c2ccc(Cl)s2)cn1	-	-	-	-	-
O=C(NC1CCN(Cc2ccccc2)CC1)c1ccc(CS(=O)c2ccccc2Cl)o1 (stereo not drawn)	70	-	-	-	-
C[C@@H]1CCCCO[C@H](CN(C)C(=O)Nc2ccccc2)[C@@H](C)CN([C@H](C)CO)C(=O)c2cc(NC(=O)c3ccncc3)ccc2O1	-	-	-	.	-
C[C@@H]1CN([C@@H](C)CO)C(=O)c2cc(-c3ccncc3)cnc2O[C@H]1CN(C)C(=O)Cc1cccnc1	-	-	.	.	-
C[C@@H]1CN([C@@H](C)CO)C(=O)Cc2cc(NC(=O)Nc3ccc(C(F)(F)F)cc3)ccc2O[C@H]1CN(C)Cc1ccc2c(c1)OCO2	-	-	-	.	-
Cc1ccccc1NC(=O)c1ccc(S(=O)(=O)N(C)C)cc1	50.9	-	-	-	-
NC(=O)[C@@H]1CCCN1C(=O)[C@H](CCc1ccccc1)NC(=O)[C@H]1O[C@@H](n2cnc3c(N)ncnc32)[C@H](O)[C@@H]1O	40	-	-	-	-
C[C@@H]1CN([C@H](C)CO)C(=O)c2cccc(NC(=O)NC3CCCCC3)c2O[C@@H]1CN(C)C(=O)Nc1ccccc1	-	.	-	.	-
CN1c2ccc(-c3cccc(C#N)c3)cc2[C@@H]2[C@@H](CCN2S(=O)(=O)c2cccc(F)c2)[C@@H]1CO	72.7	-	.	.	-
CC(C)CC#Cc1ccc([C@@H]2[C@@H](CO)N3C(=O)CN(C(=O)NC(C)C)C[C@H]23)cc1	.	.	.	.	-
O=C(NCc1ccc(F)cc1)c1cc(-c2ccccn2)nc2ccc(S(=O)(=O)N3CCOCC3)cc12	31	-	-	-	-
O=C(N/N=C/c1cn(Cc2cccc(F)c2)c2ccccc12)c1cc(O)cc(O)c1	-	-	57.4	-	-
CC1(C(=O)NCc2cccc(C(F)(F)F)c2)CCN1Cc1cc2ccccc2o1 (stereo not drawn)	55.6	-	-	-	-
CCCCN1C[C@H](Cc2ccccc2)[C@@H](CC(=O)Nc2ccccc2)C1=O	56	-	-	-	-
Cc1ccc(/C(O)=C2\C(=O)C(=O)N(C)C2c2ccccc2)cc1 (stereo not drawn)	39.4	-	-	-	-
COCC(=O)N1CC[C@@H]2[C@H](CO)Nc3ccc(-c4cccc(C#N)c4)cc3[C@@H]21	44	-	-	.	-
C[C@@H]1CN([C@H](C)CO)C(=O)c2cc(C3=CCCCC3)cnc2O[C@@H]1CN(C)C(=O)Nc1ccc(F)cc1	33.7	-	-	.	-
CC(C)CC#Cc1cnc2c(c1)C(=O)N([C@H](C)CO)C[C@H](C)[C@H](CN(C)C(=O)c1cccnc1)O2	-	.	-	.	-
Cc1noc(C)c1NC(=O)N(C)C[C@H]1Oc2ccc(NC(=O)NC(C)C)cc2C(=O)N([C@@H](C)CO)C[C@@H]1C	-	.	-	.	-
COc1cccc(C2=CC(=O)C[C@H](c3ccc(F)cc3)C2)c1	.	-	-	-	-
COc1ccc(NC(=O)C2CCN(S(=O)(=O)c3cccs3)CC2)cc1OC	-	-	-	-	-
CCCC#Cc1ccc2c(c1)O[C@H](CN(C)C(=O)c1cnccn1)[C@@H](C)CN([C@@H](C)CO)S2(=O)=O	-	-	-	.	-
SMILES	DENV2 CPE	FN deposition inh	Casp6 inh	CaV13 FRET inh	XiGFP reactiv
COc1ccccc1N(CC(=O)N(c1ccccc1)C(C)C)S(=O)(=O)c1cccs1	-	.	-	-	-
Cc1ccc(S(=O)(=O)N2C[C@@H](O)COC[C@H]3O[C@@H](CC(=O)NCCN4CCCCC4)CC[C@@H]32)cc1	67.2	-	-	.	-
O=C(NCC[C@H]1CC[C@@H](NC(=O)c2cccnc2)[C@H](CO)O1)Nc1ccc(F)cc1	21	.	-	.	-
O=S(=O)(c1ccccc1F)N1CCCCN2[C@H](CO)[C@H](c3ccc(-c4ccccc4)cc3)[C@H]2C1	33.9	.	-	.	-
O=S(=O)(c1ccc2c(c1)OCCO2)N1CCN(S(=O)(=O)c2c(F)cc(F)cc2F)CC1	-	-	-	-	-
CCCC(=O)Nc1ccc2c(c1)OC[C@H](C)N(CCC)C[C@H](C)[C@@H](OC)CN(C)C2=O	.	-	.	.	-
COC(=O)c1c(C)oc2c1cc(NS(=O)(=O)c1ccc(C(=O)O)cc1)c1ccccc12	-	-	42.0	-	-
C[C@@H]1CN([C@H](C)CO)C(=O)Cc2cc(NC(=O)CCC(F)(F)F)ccc2O[C@H]1CN(C)Cc1ccc2c(c1)OCO2	44.8	.	-	.	-
O=C(C[C@H]1CC[C@H]2[C@@H](COC[C@@H](O)CN2Cc2nccs2)O1)NCc1ccccc1	-	-	-	.	-
Cc1cc(C(=O)Nc2cccc3c2O[C@H](CN(C)C(=O)Nc2c(C)noc2C)[C@@H](C)CN([C@H](C)CO)C3=O)n(C)n1	-	-	-	.	-
COc1ccc(CN2CCC(C(=O)NC(c3ccc4c(c3)OCO4)c3ccccn3)CC2)cc1 (stereo not drawn)	100.5	-	-	-	-
S=C(Nc1ccc(Cl)cc1)Nc1cccc2cnccc12	-	-	-	-	-
CCCc1cc(=O)oc2c(C)c(OCC(=O)N3C[C@H]4C[C@@H](C3)c3cccc(=O)n3C4)ccc12	29	.	-	.	.
Nc1nnc(SCC(=O)Nc2cccc(Cl)c2)s1	50	-	-	-	-
O=C(c1ccccc1)N1CC[C@@H]2[C@H]1c1cc(C#Cc3cccc(F)c3)ccc1N[C@@H]2CO	42.6	-	.	.	-
Cc1cccc(S(=O)(=O)N2C[C@@H]3N[C@H](C2)C3c2ccc(-c3cccc(C#N)c3)cc2)c1 (stereo partly drawn)	-	-	-	.	-
C[C@H]1CN([C@@H](C)CO)C(=O)c2cc(Br)cnc2O[C@H]1CN(C)C(=O)C1CCOCC1	24	.	-	.	-
O=C(O)CSc1cc(C(=O)c2ccccc2O)cn2c(=O)c3c(-c4ccccc4)csc3nc12	-	-	39	-	-
O=S(=O)(N[C@@H]1CC[C@@H](CCn2cc(-c3cccnc3)nn2)O[C@@H]1CO)c1ccccc1	-	.	-	.	-
CN1c2ccc(Br)cc2[C@H]2[C@H](CCN2S(=O)(=O)c2ccccc2F)[C@@H]1CO	40	-	-	.	-
CS(=O)(=O)N1CCCCN2[C@H](CO)[C@H](c3ccc(C4=CCCC4)cc3)[C@@H]2C1	29	.	-	.	-
O=C(N[C@@H]1CC[C@@H](CCNS(=O)(=O)c2ccc(F)cc2)O[C@H]1CO)c1cnccn1	51	-	-	.	-
CN(Cc1ccccc1)C(=O)c1nc[nH]c1C(=O)N1CCN(C(=O)OC(C)(C)C)CC1	41.9	-	-	-	-
Cc1ccc2c(C)c(C(=O)N(Cc3ccc(N(C)C)cc3)C3CCS(=O)(=O)C3)oc2c1 (stereo not drawn)	-	-	-	-	-
CCc1cnc(N2[C@H](C#N)[C@@H](c3ccc(C#CCC4CCCC4)cc3)[C@@H]2CO)s1	.	-	.	.	-
